Reference: ChEMBL document CHEMBL4152323, “N-(1,3,4-oxadiazol-2-yl)benzamide analogs, bacteriostatic agents against methicillin- and vancomycin-resistant bacteria” (Eur J Med Chem, 2018)
Values after ≈ are worked out from the molar mass of the structure shown. Active and inactive are the calls of the source. The rule behind the calls is not given here.

How the values were obtained:
[1] = system: Escherichia coli; assay: Bacteriostatic activity against AcrAB-tolC deficient Escherichia coli JW5503-1 after 20 hrs by broth microdilution method; assay type: functional; settings: JW5503-1, 20 h
In short: (§1)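 MIC by broth microdilution across 128 to 1 μg/mL in 96-well plates, 37 °C for at least 20 h. MIC is the lowest concentration with no visible growth.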

[2] = system: Enterococcus faecalis; assay: Potency index, ratio of vancomycin MIC to test compound MIC for vancomycin-resistant Enterococcus faecalis ATCC 51575
[3] = system: Enterococcus faecalis; assay: Bacteriostatic activity against vancomycin-resistant Enterococcus faecalis ATCC 51575 after 20 hrs by broth microdilution method; assay type: functional; settings: ATCC 51575, 20 h
In short: (§2)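 Broth microdilution MIC over 128 to 1 μg/mL, run alongside methicillin, linezolid and vancomycin. MIC taken as the lowest concentration with no visible growth.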

[4] = system: Staphylococcus aureus; assay: Bacteriostatic activity against Staphylococcus aureus ATCC 25923 after 20 hrs by broth microdilution method; assay type: functional; settings: ATCC 25923, 20 h; in short: as §2
[5] = system: Staphylococcus aureus; assay: Antibacterial activity against Staphylococcus aureus assessed as growth inhibition at 16 ug/ml after 24 hrs; assay type: functional, organism-based
In short: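 S. aureus grown in Mueller Hinton Broth to early exponential phase, then exposed to compound (16 μg/mL; DMSO stocks 10 mg/mL) or DMSO in duplicate, 37 °C for 24 h. OD600 read; percent normalized OD600 = (X − media blank)/(DMSO control − media blank) × 100.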

[6] = system: Enterococcus faecium; assay: Bacteriostatic activity against vancomycin-resistant Enterococcus faecium ATCC 700221 clinical isolate after 20 hrs by broth microdilution method; assay type: functional; settings: ATCC 700221, 20 h
In short: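 Broth microdilution MIC over 128 to 1 μg/mL in Brain Heart Infusion broth, 37 °C for at least 20 h. MIC taken as the lowest concentration with no visible growth.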

[7] = system: Staphylococcus aureus; assay: Bacteriostatic activity against methicillin-resistant Staphylococcus aureus USA300 NRS384 clinical isolate after 20 hrs by broth microdilution method; assay type: functional; settings: USA300 NRS384, 20 h; in short: as §2
[8] = Ratio of non toxic concentration for human Caco2 cells to MIC for methicillin-resistant Staphylococcus aureus ATCC 33592; assay type: toxicity; settings: Caco-2 cells
[9] = system: Staphylococcus aureus; assay: Bacteriostatic activity against methicillin-resistant Staphylococcus aureus USA800 NRS387 clinical isolate after 20 hrs by broth microdilution method; assay type: functional; settings: USA800 NRS387, 20 h; in short: as §2
[10] = system: Caco-2; assay: Cytotoxicity against human Caco2 cells assessed as decrease in cell viability up to 128 ug/ml after 24 hrs by MTS assay; assay type: cell-based; settings: caco-2, 24 h
In short: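 Caco-2 cells were grown in DMEM with 20% FBS, 1X non-essential amino acids and penicillin-streptomycin at 37 °C, 5% CO2. Viability is % of DMSO-treated cells.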

[11] = system: Staphylococcus aureus; assay: Bactericidal activity against methicillin-resistant Staphylococcus aureus USA700 NRS386 clinical isolate preincubated for 20 hrs followed by TSA plating and measured after 18 hrs; assay type: functional
[12] = system: Staphylococcus aureus; assay: Potency index, ratio of methicillin MIC to test compound MIC for methicillin-resistant Staphylococcus aureus ATCC 33592; assay type: functional
[13] = system: Staphylococcus aureus; assay: Bacteriostatic activity against methicillin-resistant Staphylococcus aureus NRS119 clinical isolate after 20 hrs by broth microdilution method; assay type: functional; settings: NRS119, 20 h; in short: as §2
[14] = system: Enterococcus faecium; assay: Bactericidal activity against vancomycin-resistant Enterococcus faecium ATCC 700221 clinical isolate preincubated for 20 hrs followed by TSA plating and measured after 18 hrs; assay type: functional
In short: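 MBC: 4 μL from wells with no growth in the MIC plate (Brain Heart Infusion broth, 37 °C, at least 20 h) spotted onto Tryptic Soy Agar. Read after at least 18 h at 37 °C.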

[15] = system: Acinetobacter baumannii; assay: Bacteriostatic activity against Acinetobacter baumannii ATCC 19606 after 20 hrs by broth microdilution method; assay type: functional; settings: ATCC 19606 = CIP 70.34 = JCM 6841, 20 h; in short: as §1
[16] = system: Staphylococcus aureus; assay: Bactericidal activity against vancomycin-intermediate Staphylococcus aureus NRS1 clinical isolate preincubated for 20 hrs followed by TSA plating and measured after 18 hrs; assay type: functional
[17] = system: Staphylococcus aureus; assay: Antibacterial activity against methicillin-resistant Staphylococcus aureus USA300 at 12 ug/ml preincubated for 24 hrs followed by agar plating and measured after 18 to 20 hrs by time-kill assay relative to control; assay type: functional
[18] = system: Staphylococcus aureus; assay: Bacteriostatic activity against methicillin-resistant Staphylococcus aureus USA500 NRS385 clinical isolate after 20 hrs by broth microdilution method; assay type: functional; settings: USA500 NRS385, 20 h; in short: as §2
[19] = system: J774; assay: Cytotoxicity against mouse J774 cells assessed as decrease in cell viability up to 128 ug/ml after 24 hrs by MTS assay; assay type: cell-based; settings: j774, 24 h
[20] = system: Staphylococcus aureus; assay: Bacteriostatic activity against methicillin-resistant Staphylococcus aureus USA400 NRS123 measured over 14 days by broth microdilution method
[21] = system: Staphylococcus aureus; assay: Ratio of MIC for methicillin-resistant Staphylococcus aureus USA400 NRS123 measured after 10th to 14th passage to MIC for methicillin-resistant Staphylococcus aureus USA400 NRS123 measured prior 10th to 14th passage; assay type: functional
In short: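 MRSA USA400 (NRS123) passaged serially, once a day, over 14 passages in two weeks. Broth microdilution MIC of test agent and ciprofloxacin measured after each passage. A four-fold MIC shift taken as resistance.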

[22] = system: Staphylococcus aureus; assay: Bactericidal activity against methicillin-resistant Staphylococcus aureus USA500 NRS385 clinical isolate preincubated for 20 hrs followed by TSA plating and measured after 18 hrs; assay type: functional
[23] = system: Staphylococcus aureus; assay: Bactericidal activity against vancomycin-resistant Staphylococcus aureus VRS12 clinical isolate preincubated for 20 hrs followed by TSA plating and measured after 18 hrs; assay type: functional
[24] = system: Enterococcus faecalis; assay: Bacteriostatic activity against Enterococcus faecalis ATCC 29212 after 20 hrs by broth microdilution method; assay type: functional; settings: ATCC 29212, 20 h; in short: as §2
[25] = system: Staphylococcus aureus; assay: Bactericidal activity against methicillin-resistant Staphylococcus aureus USA400 NRS123 clinical isolate preincubated for 20 hrs followed by TSA plating and measured after 18 hrs; assay type: functional
[26] = system: Staphylococcus aureus; assay: Bacteriostatic activity against vancomycin-resistant Staphylococcus aureus VRS12 clinical isolate after 20 hrs by broth microdilution method; assay type: functional; settings: VRS12, 20 h; in short: as §2
[27] = Ratio of non toxic concentration for mouse J774 cells to MIC for methicillin-resistant Staphylococcus aureus ATCC 33592; assay type: toxicity
[28] = system: Staphylococcus aureus; assay: Bacteriostatic activity against methicillin-resistant Staphylococcus aureus ATCC 33592 after 20 hrs by broth microdilution method; assay type: functional; settings: ATCC 33592, 20 h; in short: as §2
[29] = system: Escherichia coli; assay: Bacteriostatic activity against Escherichia coli BW25113 after 20 hrs by broth microdilution method; assay type: functional; settings: BW25113, 20 h; in short: as §1
[30] = system: Listeria monocytogenes; assay: Bacteriostatic activity against Listeria monocytogenes ATCC 19115 after 20 hrs by broth microdilution method; assay type: functional; settings: ATCC 19115, 20 h; in short: as §1
[31] = system: Pseudomonas aeruginosa; assay: Bacteriostatic activity against Pseudomonas aeruginosa ATCC 15442 after 20 hrs by broth microdilution method; assay type: functional; settings: ATCC 15442, 20 h; in short: as §1
[32] = system: Staphylococcus aureus; assay: Antibacterial activity against methicillin-resistant Staphylococcus aureus USA300 in BALB/c mouse wound infection model assessed as reduction in bacterial burden in wound at 2% administered topically bid for 5 days relative to control; assay type: functional; set-up: scale not given: the % may be the effect or the level left
In short: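 Female BALB/c mice, eight weeks old, n = 5 per group, injected intradermally with 40 μL of 1.32×10^9 CFU/mL MRSA USA300. Once an abscess or open wound formed, it was treated topically twice daily for five days with 2% agent in petroleum jelly, with vehicle as control. Wound tissue excised 12 h after the last dose, homogenized in PBS, diluted and plated on mannitol salt agar for 16 h or more at 37 °C. CFU reduction calculated against vehicle.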

[33] = system: Staphylococcus aureus; assay: Bactericidal activity against methicillin-resistant Staphylococcus aureus USA300 NRS384 clinical isolate preincubated for 20 hrs followed by TSA plating and measured after 18 hrs; assay type: functional
[34] = system: Klebsiella pneumoniae; assay: Bacteriostatic activity against Klebsiella pneumoniae BAA 1706 after 20 hrs by broth microdilution method; assay type: functional; settings: BAA 1706, 20 h; in short: as §1
[35] = system: Staphylococcus aureus; assay: Bacteriostatic activity against methicillin-resistant Staphylococcus aureus USA700 NRS386 clinical isolate after 20 hrs by broth microdilution method; assay type: functional; settings: USA700 NRS386, 20 h; in short: as §2
[36] = system: Staphylococcus aureus; assay: Bactericidal activity against methicillin-resistant Staphylococcus aureus USA800 NRS387 clinical isolate preincubated for 20 hrs followed by TSA plating and measured after 18 hrs; assay type: functional
[37] = system: Staphylococcus aureus; assay: Bactericidal activity against methicillin-resistant Staphylococcus aureus NRS119 clinical isolate preincubated for 20 hrs followed by TSA plating and measured after 18 hrs; assay type: functional
[38] = system: Staphylococcus aureus; assay: Bacteriostatic activity against vancomycin-intermediate Staphylococcus aureus NRS1 clinical isolate after 20 hrs by broth microdilution method; assay type: functional; settings: NRS1, 20 h; in short: as §2
[39] = system: Staphylococcus aureus; assay: Bacteriostatic activity against methicillin-resistant Staphylococcus aureus USA400 NRS123 clinical isolate after 20 hrs by broth microdilution method; assay type: functional; settings: USA400 NRS123, 20 h; in short: as §2
[40] = system: Staphylococcus aureus; assay: Antibacterial activity against methicillin-resistant Staphylococcus aureus USA300 at 6 ug/ml preincubated up to12 hrs followed by agar plating and measured after 18 to 20 hrs by time-kill assay; assay type: functional, organism-based

SMILES	MIC [1]	MIC [3]	MIC [4]	MIC [6]	MIC [7]	MIC [9]	MBC [11]	MIC [13]	MBC [14]	MBC [16]	MIC [18]	MBC [22]	MBC [23]	MBC [25]	MIC [26]	MBC [33]	MIC [35]	MBC [36]	MBC [37]	MIC [39]	further results
C[C@@H]1C[C@H](C)CN(S(=O)(=O)c2ccc(C(=O)Nc3nnc(-c4cccs4)o3)cc2)C1 (mixture of isomers)	2 µg/mL	4 µg/mL	2 to 4 µg/mL	2 µg/mL	2 µg/mL	2 µg/mL	> 128 µg/mL	2 µg/mL	128 µg/mL	> 128 µg/mL	2 µg/mL	> 128 µg/mL	> 128 µg/mL	> 128 µg/mL	2 µg/mL	> 128 µg/mL	2 µg/mL	> 128 µg/mL	> 128 µg/mL	2 µg/mL	Ratio [2]: >32; growth inhibition (GI) [5]: Active; selectivity ratio [8]: 63; Activity [10]: Non-Toxic; Ratio [12]: > 64; MIC [15]: 128 µg/mL; Activity [17]: 2.01 deltalog10CFU/ml; Activity [19]: Non-Toxic; Activity [20]: Active; Ratio [21]: 1; MIC [24]: 4 µg/mL; selectivity ratio [27]: 63; MIC [28]: 2 to 4 µg/mL; MIC [29]: > 128 µg/mL; MIC [30]: 4 µg/mL; MIC [31]: > 128 µg/mL; Activity [32]: 72.41%; MIC [34]: > 128 µg/mL; MIC [38]: 2 µg/mL
CC(=O)O[C@H]1C[C@@]2(C)[C@@H](C[C@@H](O)[C@H]3[C@@]4(C)CC[C@@H](O)[C@@H](C)[C@@H]4CC[C@@]32C)/C1=C(\CCC=C(C)C)C(=O)O [FUSIDIC ACID]	–	–	–	–	–	–	–	–	–	–	–	–	–	–	–	–	–	–	–	–	Activity [32]: 77.91%
CC(=O)NC[C@H]1CN(c2ccc(N3CCOCC3)c(F)c2)C(=O)O1 [LINEZOLID]	8 µg/mL (≈ 23.7 µM)	–	–	≤ 1 µg/mL	≤ 1 µg/mL	≤ 1 µg/mL	128 µg/mL (≈ 379 µM)	32 µg/mL (≈ 94.9 µM)	64 µg/mL (≈ 190 µM)	1 µg/mL (≈ 2.96 µM)	≤ 1 µg/mL	2 µg/mL (≈ 5.93 µM)	32 µg/mL (≈ 94.9 µM)	64 µg/mL (≈ 190 µM)	≤ 1 µg/mL	64 µg/mL (≈ 190 µM)	≤ 1 µg/mL	128 µg/mL (≈ 379 µM)	32 µg/mL (≈ 94.9 µM)	≤ 1 µg/mL	MIC [29]: > 128 µg/mL; MIC [38]: ≤ 1 µg/mL
CN[C@H](CC(C)C)C(=O)N[C@H]1C(=O)N[C@@H](CC(N)=O)C(=O)N[C@H]2C(=O)N[C@H]3C(=O)N[C@H](C(=O)N[C@H](C(=O)O)c4cc(O)cc(O)c4-c4cc3ccc4O)[C@H](O)c3ccc(c(Cl)c3)Oc3cc2cc(c3O[C@@H]2O[C@H](CO)[C@@H](O)[C@H](O)[C@H]2O[C@H]2C[C@](C)(N)[C@H](O)[C@H](C)O2)Oc2ccc(cc2Cl)[C@H]1O [VANCOMYCIN]	–	> 128 µg/mL	1 to 2 µg/mL (≈ 0.69 to 1.38 µM)	> 128 µg/mL	≤ 1 µg/mL	–	≤ 1 µg/mL	≤ 1 µg/mL	> 128 µg/mL	4 µg/mL (≈ 2.76 µM)	≤ 1 µg/mL	2 µg/mL (≈ 1.38 µM)	> 128 µg/mL	≤ 1 µg/mL	> 128 µg/mL	≤ 1 µg/mL	≤ 1 µg/mL	2 µg/mL (≈ 1.38 µM)	≤ 1 µg/mL	≤ 1 µg/mL	MIC [24]: 2 µg/mL (≈ 1.38 µM); MIC [28]: 1 to 2 µg/mL (≈ 0.69 to 1.38 µM); MIC [30]: 1 µg/mL (≈ 0.69 µM); Activity [40]: Active
